Experimental data gathered from unrelated publications.
Lines come from different studies, so protocols differ.
Cell line: HeLa
Read-out: cell growth or viability

SMILES	method	time	IC50
N#Cc1ccc(NC(=S)NN=Cc2ccc([N+](=O)[O-])cc2)cc1	–	72 h	142 µg/mL
CC(C)[C@]12O[C@H]1[C@@H]1O[C@]13[C@]1(O[C@H]1C[C@H]1C4=C(CC[C@@]13C)C(=O)OC4)[C@@H]2O	thymidine uptake	24 h	12 nM
CC[C@@]1(OC(=O)[C@@H](N)CCSC)C(=O)OCc2c1cc1n(c2=O)Cc2cc3cc4c(cc3nc2-1)OCO4	MTT	–	95 nM
CSc1ccc(NC(=S)NN)cc1	–	72 h	18 µg/mL
C[C@]12CCC(=O)C[C@@H]1CC[C@@H]1[C@@H]2CC[C@@]2(C)[C@H]1CC[C@]2(C)O	MTT	24 h	27600 nM
Nc1cc(Br)c(Br)cc1N	–	72 h	20000 nM
N#Cc1ccc(NC(=S)NN=Cc2ccc(F)cc2)cc1	–	72 h	68 µg/mL
CC[C@@]1(OC(=O)[C@@H](N)CCCCN)C(=O)OCc2c1cc1n(c2=O)Cc2cc3cc4c(cc3nc2-1)OCO4	MTT	–	24 nM
COc1ccc(C=NNC(=S)Nc2ccc(C#N)cc2)cc1	–	72 h	31 µg/mL
Nc1cc(I)c(I)cc1N	–	72 h	15000 nM
[Cl-].[Cl-].[Co+2]	MTT	48 h	> 150000 nM
CC[C@@]1(OC(=O)[C@@H](N)Cc2ccccc2)C(=O)OCc2c1cc1n(c2=O)Cc2cc3cc4c(cc3nc2-1)OCO4	MTT	–	64 nM
COc1cc(C(=O)c2cc3c(-c4ccccc4)c(O)ccc3o2)cc(OC)c1OC	–	–	31000 nM
CC[C@@]1(OC(=O)[C@@H]2CCCN2)C(=O)OCc2c1cc1n(c2=O)Cc2cc3cc4c(cc3nc2-1)OCO4	MTT	–	200 nM
COc1c2c(cc3c1OCO3)[C@]13C=C[C@H](OC)C[C@@H]1[N@](C2)C[C@H]3OC(=O)c1ccoc1	WST-1	48 h	> 10000 nM
CC[C@@]1(OC(=O)CN)C(=O)OCc2c1cc1n(c2=O)Cc2cc3cc4c(cc3nc2-1)OCO4	MTT	–	42 nM
O=C(Cc1ccc2ccccc2c1)N[C@@H](Cc1ccccc1)C(=O)N[C@@H](Cc1ccccc1)C(=O)N[C@@H](Cc1ccc(OP(=O)(O)O)cc1)C(=O)O	MTT	48 h	> 500000 nM
CC[C@@]1(OC(=O)[C@H](C)N)C(=O)OCc2c1cc1n(c2=O)Cc2cc3cc4c(cc3nc2-1)OCO4	MTT	–	103 nM
COc1c2c(cc3c1OCO3)[C@]13C=C[C@H](OC)C[C@@H]1[N@](C2)C[C@H]3OC(=O)c1ccco1	WST-1	48 h	> 10000 nM
